Reference: ChEMBL document CHEMBL1142286, “2-Oxo-tetrahydro-1,8-naphthyridines as selective inhibitors of malarial protein farnesyltransferase and as anti-malarials” (Bioorg Med Chem Lett, 2008)

What was measured:
Liver = test: (§1) Metabolic stability assessed as half life in mouse liver microsomes; format: ADME, Microsome; conditions: microsomes
Method in brief: (§2)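 Compound incubated with mouse liver microsomes. Half-time is for the loss of parent compound, in minutes.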

Plasmodium falciparum [1] = test: Inhibition of Plasmodium falciparum protein farnesyltransferase at 500 nM
Plasmodium falciparum [2] = test: Inhibition of Plasmodium falciparum protein farnesyltransferase at 50 nM
Plasmodium falciparum [3] = test: Inhibition of Plasmodium falciparum protein farnesyltransferase at 5 nM
Plasmodium falciparum [4] = test: Inhibition of Plasmodium falciparum protein farnesyltransferase at 0.5 nM
Plasmodium falciparum [5] = test: Antimalarial activity against chloroquine-sensitive Plasmodium falciparum 3D7 in human red blood cells after 48 hrs; format: functional; conditions: 3D7, 48 h, read-out: ED50 (the source's name)
Method in brief: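 P. falciparum strain 3D7 (chloroquine-sensitive) grown in red blood cell cultures. ED50 was taken as the compound concentration that inhibits parasite growth by 50%.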

Plasmodium falciparum [6] = test: Antimalarial activity against chloroquine-resistant Plasmodium falciparum K1 in human red blood cells after 48 hrs; format: functional; conditions: K1, 48 h, read-out: ED50 (the source's name)
Method in brief: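 Parasites grown in red blood cell cultures; ED50 is the concentration that inhibits parasite growth by 50%.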

[7] = as §1; format: ADME, Microsome; conditions: liver microsomes; method in brief: as §2
Rattus norvegicus [8] = species: Rattus norvegicus; test: Inhibition of rat protein farnesyltransferase at 5000 nM
Rattus norvegicus [9] = species: Rattus norvegicus; test: Inhibition of rat protein farnesyltransferase at 500 nM
Rattus norvegicus [10] = species: Rattus norvegicus; test: Inhibition of rat protein farnesyltransferase at 50 nM
Rattus norvegicus [11] = species: Rattus norvegicus; test: Inhibition of rat protein farnesyltransferase at 5 nM
Rattus norvegicus [12] = species: Rattus norvegicus; test: Inhibition of rat protein farnesyltransferase at 0.5 nM
Rattus norvegicus [13] = species: Rattus norvegicus; test: Inhibition of rat protein geranylgeranyltransferase 1 at 1 uM
Method in brief: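 Run like the rat PFT assay, but with rat PGGT-I (5 ng), H-Ras-CVLL peptide as substrate, and [3H]geranylgeranyl pyrophosphate as donor. Read-out is percent inhibition at a single inhibitor concentration.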

Plasmodium falciparum [14] = test: Antimalarial activity against Plasmodium falciparum; format: functional; conditions: read-out: ED50
Method in brief: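 P. falciparum parasites (chloroquine-sensitive strain 3D7 and chloroquine-resistant strain K1) were grown in red blood cell cultures with compound. ED50 is the concentration giving 50% inhibition of parasite growth, in nM.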

Row | t1/2 (Liver) [min] | EC50 (Plasmodium falciparum [14]) [nM] | SMILES | inhibition (Plasmodium falciparum [1]) [%] | inhibition (Plasmodium falciparum [2]) [%] | inhibition (Plasmodium falciparum [3]) [%] | inhibition (Plasmodium falciparum [4]) [%] | EC50 (Plasmodium falciparum [5]) [nM] | EC50 (Plasmodium falciparum [6]) [nM] | half-life [7] [min] | inhibition (Rattus norvegicus [8]) [%] | inhibition (Rattus norvegicus [9]) [%] | inhibition (Rattus norvegicus [10]) [%] | inhibition (Rattus norvegicus [11]) [%] | inhibition (Rattus norvegicus [12]) [%] | inhibition (Rattus norvegicus [13]) [%]
1 | 15.6 | – | Cn1cnc(S(=O)(=O)N(Cc2ccc(S(C)(=O)=O)cc2)C2Cc3cc(C#N)ccc3N(Cc3cncn3C)C2)c1 (configuration not stated) | – | – | – | – | – | – | – | – | – | – | – | – | –
2 | – | – | COC(=O)N1CCC(CN(C2Cc3cc(C#N)cnc3N(Cc3cncn3C)C2=O)S(=O)(=O)c2cn(C)cn2)CC1 (configuration not stated) | 98 | 95 | 71 | 33 | 350 | 175 | > 120 | 85 | 71 | 28 | 7 | 0 | 5
3 | – | – | Cn1cnc(S(=O)(=O)NC2Cc3cc(C#N)cnc3N(Cc3cncn3C)C2=O)c1 (configuration not stated) | 94 | 66 | 32 | 15 | > 5000 | > 5000 | – | 39 | 0 | 1 | 0 | 0 | 0
4 | – | – | Cn1cnc(S(=O)(=O)N(Cc2ccc(S(C)(=O)=O)cc2)C2Cc3cc(C#N)cnc3N(Cc3cncn3C)C2=O)c1 (configuration not stated) | 99 | 98 | 80 | 27 | 420 | 300 | 52 | 47 | 9 | 0 | 0 | 0 | 0
5 | – | – | Cn1cncc1CN1C(=O)C(N(Cc2ccc(S(C)(=O)=O)cc2)S(=O)(=O)c2ccccn2)Cc2cc(C#N)cnc21 (configuration not stated) | 91 | 48 | 3 | 0 | 3100 | > 5000 | 15 | – | – | – | – | – | –
6 | – | – | Cn1cnc(S(=O)(=O)NC2Cc3cc(Br)cnc3N(Cc3cncn3C)C2=O)c1 (configuration not stated) | 74 | 28 | 0 | 0 | > 5000 | > 5000 | – | 51 | 8 | 8 | 5 | 0 | 16
7 | – | – | COC(=O)N1CCC(CN(C2Cc3cc(C#N)cnc3N(Cc3cncn3C)C2=O)S(=O)(=O)c2ccccn2)CC1 (configuration not stated) | 97 | 88 | 16 | 0 | 320 | 310 | – | – | – | – | – | – | –
8 | – | 320 | COC(=O)N1CCC(CN(C2Cc3cc(C#N)ccc3N(Cc3cncn3C)C2)S(=O)(=O)c2ccccn2)CC1 (configuration not stated) | – | – | – | – | – | – | 5.4 | – | – | – | – | – | –
9 | – | – | COC(=O)N1CCC(CN(C2Cc3cc(C#N)ccc3N(Cc3cncn3C)C2)S(=O)(=O)c2cn(C)cn2)CC1 (configuration not stated) | – | – | – | – | – | – | 3.8 | – | – | – | – | – | –
